OX1R antag-1 = antagonists of human orexin 1 receptor (OX1R); hit rate 1.8% among 330,000; OX1R-expressing cells, FRET antagonist read-out; AID 485270, 2010; inhibition, % at 6.6 µM; in the data active = inhibition mostly above about 38%, no sharp cut-off; inactive = mostly below about 40%;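 note: 0% = agonist challenge alone and 100% = reference antagonist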
CHO parental Ca = ATP-evoked calcium signal inhibitors, parental CHO, primary screen, counter-screen for OX1R antagonist project, cell-based, fluorescence, Fluo-8 calcium dye; parental CHO-K1, ATP-induced calcium, Fluo-8 fluorescence; inhibition, % at 5.6 µM; hit rate 0.63% among 330,000; AID 463079, 2010;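 active = inhibition above that plate's mean sample inhibition plus 3 SD, cut at about 26% in these data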;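 note: 0% = ATP-challenged DMSO wells and 100% = DMSO wells without ATP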
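Material – parental CHO cells · Reagent – ATP stimulus · Compound – single nominal dose of 5.6 µM per compound · Detection – Fluo-8 fluorescence · Read-out basis – percent inhibition of calcium signal · Controls – ATP-challenged DMSO wells low, unchallenged DMSO wells high · Repeats – no replicates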
TAAR1 antag = human TAAR1 antagonists, primary screen, Fluo-8 calcium fluorescence, CHO RD-HGA16 cells | antagonist | inhibition, % at 3 µM | hit rate 1.5% among 360,000 | AID 624466, 2012;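 active = inhibition above a per-plate cutoff, the mean inhibition of test compounds on that plate plus 3 SD, cut at about 49% in these data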;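 note: 0% = DMSO plus EC80 beta-PEA response and 100% = DMSO alone without agonist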
Target sequence (Q96RJ0 whole entry, looked up): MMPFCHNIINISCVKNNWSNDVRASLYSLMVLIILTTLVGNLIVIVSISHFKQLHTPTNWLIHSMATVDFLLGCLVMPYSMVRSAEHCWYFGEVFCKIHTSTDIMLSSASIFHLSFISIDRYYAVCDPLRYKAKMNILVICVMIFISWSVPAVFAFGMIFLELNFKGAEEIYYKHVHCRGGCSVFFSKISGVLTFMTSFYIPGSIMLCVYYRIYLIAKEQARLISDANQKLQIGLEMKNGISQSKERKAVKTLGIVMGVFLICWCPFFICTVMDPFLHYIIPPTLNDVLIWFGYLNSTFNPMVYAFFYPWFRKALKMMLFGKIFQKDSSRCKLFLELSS
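System: RD-HGA16 CHO cells with stable hTAAR1 and Gα16 | Probe or stimulus: EC80 β-phenethylamine stimulus | Dosing: 3 µM, single point | Times: Dye loading 75 min at 37 °C, then 30 min room temperature | Measured by: Fluo-8 calcium-sensitive fluorescence | Read-out basis: % inhibition of agonist calcium response | Replicates: n of 1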
GPR7 antagonist = GPR7 receptor antagonists, primary screen, cell-based, fluorescence, single concentration; GPR7-expressing cells, fluorescence antagonist assay; hit rate 1.1% among 290,000; inhibition, % at 4.4 µM; in the data active = inhibition above about 16%, passing the limit was not always enough;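 note: cells stimulated with the agonist NPW; 0% = agonist with vehicle and 100% = vehicle without agonist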
Target sequence (P48145 whole entry, looked up): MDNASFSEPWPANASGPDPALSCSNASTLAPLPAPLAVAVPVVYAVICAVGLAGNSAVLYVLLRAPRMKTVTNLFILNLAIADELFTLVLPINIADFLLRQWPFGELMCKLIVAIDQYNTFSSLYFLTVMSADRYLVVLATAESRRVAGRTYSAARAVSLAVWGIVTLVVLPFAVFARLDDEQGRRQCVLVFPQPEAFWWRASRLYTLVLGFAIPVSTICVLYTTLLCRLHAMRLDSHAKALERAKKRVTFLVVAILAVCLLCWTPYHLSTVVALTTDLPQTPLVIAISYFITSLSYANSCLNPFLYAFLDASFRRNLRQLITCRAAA
TAAR1 ag = human TAAR1 agonists, primary screen, Fluo-8 calcium fluorescence, CHO RD-HGA16 cells; Trace amine-associated receptor 1 (Homo sapiens), Q96RJ0; activation, % at 3 µM; AID 624467, 2012; hit rate 0.99% among 360,000; vehicle wells 0%, saturating PEA agonist 100%;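 active = activation above the mean activation of all test compounds in the run plus 3 SD, cut at about 38% in these data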
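System: CHO-derived RD-HGA16 cells with stable Gα16 and human TAAR1. Times: 17-24 h plating, Fluo-8 75 min 37 °C, 30 min RT. Measured by: calcium-sensitive Fluo-8 signal, excitation 470-495, emission 515-575 nm. Read-out basis: % activation relative to PEA EC100 response. Control set: DMSO and PEA EC100. Repeats: no replicates (n 1).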
OX1R antag-2 = OX1R (HCRTR1) antagonists, primary screen, fluorescence, CHO/OX1R cells, Fluo-8 calcium, orexin A; Orexin/Hypocretin receptor type 1 (Homo sapiens), O43613; Fluo-8 calcium fluorescence; inhibition, % at 5 µM; hit rate 0.43% among 330,000;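 active = inhibition above its plate's threshold, mean inhibition of all tested compounds on the plate plus 3 SD, cut at about 37% in these data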;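 note: 0% = orexin A challenge wells and 100% = SB-334867-A antagonist wells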
* marks the source's active call; other numbers are inactive results; . = no result given. Most compounds without a hit are left out; they make up all but 4.6% or so of the library.

SMILES	OX1R antag-1	CHO parental Ca	TAAR1 antag	GPR7 antagonist	TAAR1 ag	OX1R antag-2
C#CCSc1nnc(-c2ccc([N+](=O)[O-])cc2)o1	51*	-3	13	-5	2	-3
Cc1nnc(C)n1N1C(=O)c2cccc3cccc(c23)C1=O	19	-4	-14	0	7	-7
O=C(CSc1nc2ncc(Cl)cc2[nH]1)Nc1cccc(F)c1	47*	4	14	-19	11	-14
COc1ccc(/C=C/C(=O)c2cc(F)ccc2OC(=O)c2ccccc2OC)cc1OC	.	.	7	17*	10	.
O=C(OCCOc1cccc(Cl)c1)c1cc(S(=O)(=O)N2CCCCC2)ccc1N1CCOCC1	-14	38*	24	.	0	0
CCOc1ccc(OCCNC(=O)c2cc(C3CC3)nc3c2cnn3C(C)C)cc1	.	.	60*	.	2	.
CCOc1ccc(C(=O)Nc2ccc3c(c2)C(=O)NC3=O)cc1	8	-1	2	-10	1	-4
O=C(CNC(=O)c1cccs1)c1ccc([N+](=O)[O-])cc1	59*	-8	-5	-8	0	0
N#C/C(=C/c1cccc(O)c1)C(=O)NCc1ccc(Cl)cc1	6	-21	-20	0	13	-16
C/C(N)=C(/C#N)C(=O)CSc1nnnn1-c1ccc(C)cc1	0	-2	3	15*	21	-12
COc1ccc(-c2nnc3ccc(SCC(=O)N4CCCC4)nn23)cc1	20	-11	8	-9	1	-15
Cc1cc(C(=O)NNS(=O)(=O)c2cc(C(=O)O)ccc2Cl)c(C)n1-c1ccccc1	9	-14	0	.	0	-5
O=S(=O)(c1ccccc1)c1ccc(N2CCCCCC2)cc1	24	37*	-3	-24	8	-17
Cc1cc(NC(=O)CSCC(=O)Nc2ccc(Cl)c(C(F)(F)F)c2)no1	25	-21	-10	.	16	-21
Cc1[nH][nH]c(=O)c1C(c1ccc(-c2ccc(Cl)c(Cl)c2)o1)c1c(C)[nH][nH]c1=O	1	-5	105*	3	32	15
Cc1ccccc1S(=O)(=O)Cc1ccc(C(=O)NC(C)c2ccc3c(c2)OCCO3)o1 (centres undefined)	15	-15	36	-10	8	-6
COc1ccc(/C=N/NC(=O)c2cccc(C(=O)N/N=C/c3ccc(OC)c(OC)c3)n2)cc1OC	.	.	6	-20	4	.
CCn1cc(C(=O)N2CCN(c3ccc(F)cc3)CC2)c2cc(OC)c(OC)cc2c1=O	14	-15	3	-11	-2	-17
COc1ccccc1N(CC(=O)Nc1cc(S(=O)(=O)N(C)C)ccc1C)S(=O)(=O)c1cccs1	34*	-16	8	.	2	26
O=C(CN(c1ccccc1)S(=O)(=O)c1ccccc1)NCCSCc1ccco1	57*	-12	25	-7	6	-8
CCOC(=O)c1sc(NC(=O)Nc2cccc(Cl)c2)cc1C	47*	34*	48	6	7	36
CC(C)n1c(=O)n(CC(=O)NCC2CCCO2)c(=O)c2c3c(sc21)COC(C)(C)C3 (centres undefined)	20	-4	11	-4	0	-20
NS(=O)(=O)c1ccc(NC(=O)COC(=O)CCNC(=O)NC23CC4CC(CC(C4)C2)C3)cc1	5	4	-2	17*	1	-6
Cn1nc(C(C)(C)C)cc1C(=O)N1CCCC(c2cc(C(=O)NCc3ccccc3)no2)C1 (centres undefined)	.	.	-7	.	0	.
OC(COc1ccccc1Cl)CN1CCN(CC(O)COc2ccccc2Cl)CC1 (centres undefined)	12	-9	50*	9	29	-18
SMILES	OX1R antag-1	CHO parental Ca	TAAR1 antag	GPR7 antagonist	TAAR1 ag	OX1R antag-2
COc1ccc(OC)c(NC(=O)CS(=O)(=O)Cc2nc(-c3ccccc3C)oc2C)c1	72*	-20	-9	-1	0	2
CCCN1C(=O)c2n[nH]c(C(C)C)c2C1c1cccc(C(F)(F)F)c1 (centres undefined)	.	.	-3	.	-2	.
Cc1[nH]nc2c1C(c1cccc(C(F)(F)F)c1)NC2=O (centres undefined)	.	.	0	.	1	.
CCN(CC)C(=O)c1cccc(-c2csc(C(C)(O)c3ccccc3)n2)c1 (centres undefined)	.	.	30	.	9	.
Cc1ccc(-c2noc(CN(C(=O)c3ccc4c(c3)OCO4)C(C)C)n2)cc1	16	-17	-5	15	-1	-20
Cc1ccc2c(c1)S(=O)(=O)N(C)C(c1ccccc1)=C2	.	.	53*	.	-1	.
CC(C)C(=O)N1CCCC1(C)C(=O)NCc1ccc(Cl)cc1 (centres undefined)	.	.	5	.	0	.
CCS(=O)(=O)Nc1cccc(-c2ccc3nnc(-c4cccnc4)n3n2)c1	35*	-12	-17	-5	4	-10
O=C(NCCSc1c(-c2ccccc2)[nH]c2ccccc12)c1cc2ccccc2oc1=O	56*	-11	22	-7	1	-6
O=C(c1ccc2c(=O)n3c(nc2c1)CCC3)N1CCN(S(=O)(=O)c2ccccc2Br)CC1	.	.	-16	.	0	.
CCOc1ccc2c(c1)C(=O)C(=O)N2CC1COc2ccccc2O1 (centres undefined)	-8	-7	2	25	-2	-8
CCOc1ccc(NC(=O)Cn2sc3nc(C)cc(C)c3c2=O)cc1	5	46*	.	-10	.	52*
Cc1ccc2[nH]c3c(N4CCCCCC4)ncnc3c2c1	.	.	.	4	.	.
COc1ccccc1NC(=O)Nc1nc(CC(=O)N2CCN(c3ccccc3)CC2)cs1	4	-13	52*	.	14	-31
NS(=O)(=O)c1ccc(NC(=O)c2ccc3c(c2)CCCC3)cc1	3	-2	-10	-8	2	-21
CN(Cc1ccco1)C(=O)[C@@H](Cc1ccccc1)NC(=O)[C@H]1O[C@@H](n2ccc(=O)[nH]c2=O)[C@H](O)[C@@H]1O	.	.	-28	.	1	.
CCOC(=O)/C=c1\s/c(=C(\C#N)C(N)=O)n(-c2ccccc2)c1=O	57*	-9	2	1	0	-12
O=C(N/N=C\c1cc(Br)cs1)c1ccncc1	12	-2	2	-11	14	0
CC(C)NC1=C(Cl)C(=O)c2ccccc2C1=O	43*	-4	-5	-1	0	-10
